MrgX1 antag – antagonists of human MrgX1 receptor. Q96LB2. MRGX1-HEK293 calcium flux, Fluo-4, BAM8-22 antagonism; active compounds read low. B-score at 10 µM. hit rate 1.3% among 310,000;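 active = calcium-response B-score plate-corrected more than 3 library SD below zero, starting fluorescence within 5 deviations, no agonist response on first addition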;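 also: peak minus trough fluorescence over baseline after final BAM8-22 challenge near maximal dose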
Target sequence (Q96LB2 whole entry, looked up): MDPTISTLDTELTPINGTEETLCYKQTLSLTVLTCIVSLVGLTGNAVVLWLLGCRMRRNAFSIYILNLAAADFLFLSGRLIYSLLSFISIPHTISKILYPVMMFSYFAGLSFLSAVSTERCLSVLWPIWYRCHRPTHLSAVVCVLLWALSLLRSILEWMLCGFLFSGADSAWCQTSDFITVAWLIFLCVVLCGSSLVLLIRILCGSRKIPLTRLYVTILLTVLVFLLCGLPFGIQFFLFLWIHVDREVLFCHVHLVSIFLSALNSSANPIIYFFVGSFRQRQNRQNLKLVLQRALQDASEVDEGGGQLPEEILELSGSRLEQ
MrgX1 PAM – allosterically activates human MrgX1 receptor signaling; MrgX1-HEK293, Fluo-4 calcium flux, FDSS; active compounds read high; B-score at 10 µM; hit rate 0.63% among 310,000; AID 588675; Q96LB2;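 active = plate-corrected calcium response at least 3 library SD above typical, normal starting fluorescence, not activating the receptor alone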;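 also: compound read alongside a low EC10 to EC30 dose of BAM8-22 agonist; peak minus trough fluorescence over baseline measured at the second addition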
MrgX1 agonist – activates human MrgX1 receptor signaling; Q96LB2; MrgX1-HEK293 cells, Fluo-4 calcium fluorescence, agonist mode; active compounds read high; B-score at 10 µM; hit rate 0.44% among 310,000;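 active = calcium response B-score plate-corrected fluorescence ratio at least 3 library SD, with starting fluorescence B-score inside 5 SD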
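times = overnight plating, then 30 min 37 °C plus 30 min room-temperature dye loading | assay system = stable human MrgX1 HEK293 cell line | input = fifteen thousand cells per well | signal = kinetic calcium dye fluorescence, Fluo-4 NW | dosing = compound delivered in addition one of three | read-out = B-scored fluorescence response ratio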
RGS4 block – inhibitors of human RGS4; P49798; HEK293 M3R/RGS4 inducible, Fluo-4 calcium flux; active compounds read high; triggered by carbachol at its EC20; B-score at 10 µM; hit rate 0.45% among 310,000; AID 463165;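 active = B-score, a plate-corrected calcium signal, over three deviations above library mean, with baseline fluorescence within five deviations of library mean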;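 also: RGS4 expression induced by doxycycline in cells with stable M3 receptor; B-score is computed from the integrated fluorescence ratio over baseline after carbachol; higher B-score means a larger calcium signal and so more RGS4 inhibition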
Target sequence (P49798 whole entry, looked up): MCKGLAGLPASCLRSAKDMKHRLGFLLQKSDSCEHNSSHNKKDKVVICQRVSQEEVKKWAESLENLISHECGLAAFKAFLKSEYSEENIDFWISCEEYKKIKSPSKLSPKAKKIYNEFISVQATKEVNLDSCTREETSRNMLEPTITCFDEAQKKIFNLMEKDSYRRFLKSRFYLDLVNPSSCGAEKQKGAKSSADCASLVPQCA
RGS4 pot – potentiators or activators of RGS4 | HEK293 M3R/inducible RGS4, carbachol calcium flux Fluo4; active compounds read low | B-score at 10 µM | hit rate 0.92% among 310,000;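 active = B-score of the integrated calcium signal more than 4 SD below the library mean, with starting fluorescence not abnormally high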;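 also: negative B-score means reduced calcium response which marks RGS4 activation or potentiation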
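test system = M3R-expressing HEK293 line, RGS4 induced by doxycycline | probe or stimulus = carbachol at ECmax as muscarinic agonist stimulus | timing = dye loading 30 min 37 °C, buffer rest 30 min RT | signal = calcium dye Fluo4 fluorescence | evaluation = B score from integrated fluorescence ratio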
RGS4 inh valid – RGS4 inhibitor validation; shares compounds with RGS4 block; HEK293 M3R/RGS4, carbachol calcium Fluo-4 fluorescence; carbachol added at its EC20; 0 = buffer wells, 100 = carbachol control; calcium response, % at 10 µM; hit rate 65% among 1,700;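 active = duplicate-averaged calcium response above the buffer-only control mean plus 5 SD of those controls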;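 also: integrated fluorescence ratio F max minus min over baseline F0; higher response in RGS4-induced cells means RGS4 inhibition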
M3R Ca ctr – non-induced cell nonspecific activity of RGS4 inhibitors | shares compounds with RGS4 block | HEK293 M3R non-induced, carbachol calcium Fluo-4; submaximal (EC20) carbachol stimulus; buffer wells 0%, carbachol control wells 100% | activity (percent), % at 10 µM | hit rate 20% among 1,900; call rule not given here;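 also: RGS4 induction absent so cells express M3R without RGS4; higher means more calcium signal and flags a non-specific hit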
RGS4 inh ctr2 – signal in non-induced cells without carbachol, RGS4 inhibitor counter-screen; HEK293 M3R/RGS4 non-induced, Fluo-4 calcium, no carbachol; normalised: buffer wells 0%, carbachol wells 100%; AID 493001; calcium response (agonist-mode artifact), % at 10 µM; hit rate 22% among 1,900; shares compounds with RGS4 block;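 active = duplicate-averaged calcium rise in uninduced cells above buffer wells' mean plus 5 SD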
Numbers stand for hits; n = inactive; x = no result shown. This is a sample that favours compounds with a hit; in the whole collection about 3.5% have one here.

SMILES	MrgX1 antag	MrgX1 PAM	MrgX1 agonist	RGS4 block	RGS4 pot	RGS4 inh valid	M3R Ca ctr	RGS4 inh ctr2
O=C(NC(NC(=S)Nc1cccc(Cl)c1)C(Cl)(Cl)Cl)OCc1ccccc1 (centres undefined)	n	n	n	n	n	x	x	x
CCOc1cccc(-c2c(C(=O)N/N=C/c3ccncc3)nnn2-c2nonc2N)c1	n	n	n	n	n	n	n	n
Cc1ccc(-c2cc(-c3ccc(C)o3)nc(N)c2C#N)cc1	n	n	n	7.05	n	n	n	n
O=C1/C(=C/c2cccc(F)c2)SC(=S)N1NS(=O)(=O)c1ccccc1	n	n	n	n	n	x	x	x
COc1ccc(NC(=O)NNC(=O)CCc2ccc(O)c(O)c2)cc1OC	n	n	n	n	n	x	x	x
Nc1ncc2c(n1)-c1ccoc1CC2	n	n	n	n	n	x	x	x
O=C(/C=C/c1cccnc1)c1ccccc1O	n	n	n	8.8	n	37%	63%	8.5%
CCC(=O)NC(c1ccccc1)c1c(OC(C)=O)ccc2ccccc12 (centres undefined)	n	n	n	n	n	x	45%	7.0%
CCOC(=O)N1CCN(S(=O)(=O)N2CCCC(C(=O)NCCCN3CC(C)CC(C)C3)C2)CC1 (centres undefined)	n	n	n	n	n	x	x	x
O=C(CSc1n[nH]c(=O)n1C1CC1)Nc1ccccc1	n	n	n	n	n	x	x	x
Cc1ccc(C(=O)/C=C/c2ccc3ncccc3c2)cc1	n	n	n	7.81	n	22.0%	36.5%	n
O=C(CCl)N(c1ccccc1)c1ccccc1	x	x	x	n	n	x	x	x
Cc1ccc(/C=N/NC(=O)c2cccc(NC(=O)c3ccccc3Cl)c2)o1	n	n	n	n	n	x	x	x
CCOc1cc(/C=C2/C(=O)NN(c3cccc(Cl)c3)C2=O)ccc1O	n	n	n	5.7	n	5.0%	n	19.5%
O=C(O)CCN1C(=O)/C(=C\c2ccc(-c3nc4ccccc4s3)o2)SC1=S	n	n	n	n	n	n	n	53.5%
Cc1ccc2c(c1)N(CC(=O)NCCc1ccccc1)C(=O)c1cccnc1O2	n	n	n	n	n	x	x	x
CCOn1c(=O)c(-c2ccc(OC)c(OC)c2)[n+]([O-])c2ccccc21	n	n	n	n	n	n	n	n
CCC(=O)NCCc1nc2cc(NC(=O)c3ccco3)ccc2n1C	n	n	n	n	n	n	n	n
CC(C)(C)c1ccc(CCC2OCC(C[N+]3(C)CCOCC3)O2)cc1 (centres undefined)	n	n	n	n	n	x	x	x
Cc1oc(C)c(C(=O)O)c1C(=O)O	n	n	n	n	n	x	x	x
Cc1cccnc1N1C(=O)c2ccc(C(=O)O)cc2C1=O	n	n	n	n	n	x	x	x
Cc1ccccc1-n1nc2c(c1NC(=O)C(C)(C)C)CS(=O)(=O)C2	n	n	n	n	n	x	x	x
Cc1ncoc1C(=O)N1CCCC(C(=O)c2ccc(Oc3ccccc3)cc2)C1 (centres undefined)	n	n	n	n	n	x	x	x
CC(C)(C)c1cc(NCCCn2ccnc2)n2ncc(-c3ccccc3)c2n1	n	n	n	9.04	n	10.5%	n	n
Cc1cc(C)c2[nH]c(=O)c(C(c3nnnn3C(C)(C)C)N(Cc3ccco3)CC3CCCO3)cc2c1 (centres undefined)	n	n	n	n	n	n	n	n
Cc1cc(O)c(C(C)C)cc1N=Nc1ccccc1C(=O)O	n	n	n	n	n	x	x	x
Cc1ccc(-n2ncc3c2CCCC3NC(=O)CCc2c(C)noc2C)cc1C (centres undefined)	n	n	n	n	n	x	x	x
CC1CCCN(Cc2c(O)ccc3c(=O)c(-c4nc5ccccc5s4)c(N)oc23)C1 (centres undefined)	n	n	n	5.05	n	16.0%	n	n
